The text below walks through data of ChEMBL document CHEMBL1759856, “Synthesis and study of 2-amino-7-bromofluorenes modified with nitroxides and their precursors as dual anti-amyloid and antioxidant active compounds” (Eur J Med Chem, 2011).

A short description of experiment [1]: Antioxidant activity assessed as peroxyl radical scavenging activity at 10 uM by fluorescence quenching assay. It counts as functional. The essentials: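 Peroxyl radicals were assayed with a commercial ORAC kit, per the manufacturer's protocol, with compound at 10 µM. The read-out was quenching of indicator fluorescence (ex 480 nm, em 520 nm).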
A short description of experiment [2]: Antioxidant activity assessed as hydroxyl radical scavenging activity at 0.2 to 10 uM. Type of experiment: functional. The essentials:
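Hydroxyl radical scavenging was measured with a commercial HORAC kit, per the manufacturer's protocol, at compound concentrations of 0.2, 1 and 10 µM. Read-out was fluorescence (ex 485 nm, em 530 nm) of a reporter that is inversely proportional to surviving radical. Distilled water served as control.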

The test system of experiment [3] is HBMEC. Kind of experiment: Antiinflammatory activity in HBMEC cells assessed as inhibition of TGRL lipolysis-induced IL-8 gene expression by RT-PCR analysis relative to control. It counts as functional, cell-based. The note with it: Homo sapiens. The essentials: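 HBMEC (passage 6) were grown in serum-free or 10%-serum complete medium on attachment factor at 37°C in 5% CO2. Cells were pretreated 30 min with 200 µM compound, then exposed 3 h to TGRL (150 mg/dL) plus lipoprotein lipase (2 U/mL), preincubated together 30 min at 37°C. IL-8 mRNA was measured by SYBR Green qRT-PCR, normalized to GAPDH, comparative CT; N = 3.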

Experiment [4] is described as follows: Antioxidant activity assessed as hydroxyl radical scavenging activity by electron paramagnetic resonance spectra analysis. Type of experiment: functional. On the set-up: concentration or dose not given beside the values. The essentials: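 For EPR, 9 µl of ROS mixture was combined immediately with 1 µl of compound from a 2 mM stock. About 5 µl was loaded into a sealed quartz capillary for measurement.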

Experiment [5] is described as follows: Antioxidant activity assessed as peroxyl radical scavenging activity by electron paramagnetic resonance spectra analysis. It counts as functional.
The test system of experiment [6] is HBMEC. Nature of the experiment: Antiinflammatory activity in HBMEC cells assessed as inhibition of TGRL lipolysis-induced COX-2 gene expression by RT-PCR analysis relative to control. The note with it: Homo sapiens. It counts as functional, cell-based. The essentials:
(§1)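 Human brain microvascular endothelial cells (passage 6) grown at 37°C, 5% CO2; pre-treated 30 min with 200 µM compound, then 3 h with TGRL (150 mg/dL) plus lipoprotein lipase (2U/mL), pre-incubated together 30 min at 37°C. Total RNA reverse-transcribed; SYBR Green real-time PCR normalised to GAPDH, comparative CT method; N = 3.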

Experiment [7] has as its system HBMEC. Kind of experiment: Antiinflammatory activity in HBMEC cells assessed as inhibition of TGRL lipolysis-induced ATF3 gene expression by RT-PCR analysis relative to control. It counts as functional, cell-based. The note with it: Homo sapiens. In outline: as §1

Active and inactive are the calls of the source. The calls are words filed in the database; no cut-off is given here.

Consider `CC1(C)CC(O)CC(C)(C)N1[O]`, for which the result in experiment [1] and in experiment [2] was Active.
With `CN1C(C)(C)C=C(CNc2ccc3c(c2)Cc2cc(Br)ccc2-3)C1(C)C`, the result in experiment [3] was inactive. In addition, the result in experiment [1] and in experiment [2] was Active. In addition, the Activity stood at 29% in experiment [4] and 100% in experiment [5].
Consider `CN(CC1=CC(C)(C)NC1(C)C)c1ccc2c(c1)Cc1cc(Br)ccc1-2`, for which the outcome in experiment [3] was inactive. In addition, the outcome in experiment [1] and in experiment [2] was Active. Besides, the results for the Activity in experiment [4] and in experiment [5] were 18% and 100%, respectively.
For `CC1(C)C=C(CNc2ccc3c(c2)Cc2cc(Br)ccc2-3)CC(C)(C)N1[O]`, the outcome in experiment [3], in experiment [1] and in experiment [2] was Active. Besides, the Activity in experiment [4] was found to be 26%.
On to `CN(C)c1ccc2c(c1)Cc1cc(Br)ccc1-2`, for which the outcome in experiment [1] and in experiment [2] was Active.
Consider `CN(CC1=CC(C)(C)N([O])C1(C)C)c1ccc2c(c1)Cc1cc(Br)ccc1-2`, for which the fold change (FC) in experiment [6] worked out at 2.7; in experiment [7] it was 18.3. Also, the result in experiment [1] and in experiment [2] was Active. For the same compound, the Activity in experiment [4] worked out at 18%.
Regarding `CC1(C)C=C(CNc2ccc3c(c2)Cc2cc(Br)ccc2-3)C(C)(C)N1[O]`, the outcome in experiment [3] was inactive. Besides, the outcome in experiment [1] and in experiment [2] was Active. The Activity in experiment [4] worked out at 28%; in experiment [5], 73%.
With `CC1(C)C(Br)=C(CNc2ccc3c(c2)Cc2cc(Br)ccc2-3)C(C)(C)N1[O]`, the outcome in experiment [3] was inactive. In addition, the outcome in experiment [1] and in experiment [2] was Active. Besides, the Activity in experiment [4] came out at 10%.
As to `CC1(C)C=C(CNc2ccc3c(c2)Cc2cc(Br)ccc2-3)CC(C)(C)N1O`, the outcome in experiment [3], in experiment [1] and in experiment [2] was Active. Also, the Activity in experiment [4] came out at 61%; in experiment [5], 80%.
